Data on six compounds can be found in ChEMBL document CHEMBL4393672, “High affinity CXCR4 inhibitors generated by linking low affinity peptides” (Eur J Med Chem, 2019).

SMILES strings stand for the structures. Activity calls are given as the source filed them. The calls are words filed in the database; no cut-off is given here. Residues, ends and D or L forms follow the SMILES beside them.

Series [1] has as its system Human immunodeficiency virus 1. The experiment in a line: Antiviral activity against Human immunodeficiency virus 1 NL4-3 infected in human PBMC cells assessed as reduction in intracellular p24 level at 100 nM preincubated with cells 2 hrs followed by viral infection and measured after 24 hrs by ELISA. The format is functional. An outline of the steps: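 PBMCs from healthy donors (2.5×10^6 cells/mL) were exposed to compound for 2 h, washed, and infected with HIV-1 NL4-3 at MOI 0.02 for 2 h at 37°C. Cells were washed, resuspended in complete medium and incubated 24 h. Cells were then lysed with protease inhibitor, and intracellular p24 was quantified by ELISA.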
On the technique in general: ELISA stands for enzyme-linked immunosorbent assay.

In series [2] the target is T1, C-X-C chemokine receptor type 4 (Homo sapiens, UniProt P61073). The experiment in a line: Competitive binding affinity to CXCR4 in human SupT1 cells incubated for 40 mins by 12G5 antibody based fluorescence analysis. In kind it is cell-based.
T1 sequence (P61073 whole entry): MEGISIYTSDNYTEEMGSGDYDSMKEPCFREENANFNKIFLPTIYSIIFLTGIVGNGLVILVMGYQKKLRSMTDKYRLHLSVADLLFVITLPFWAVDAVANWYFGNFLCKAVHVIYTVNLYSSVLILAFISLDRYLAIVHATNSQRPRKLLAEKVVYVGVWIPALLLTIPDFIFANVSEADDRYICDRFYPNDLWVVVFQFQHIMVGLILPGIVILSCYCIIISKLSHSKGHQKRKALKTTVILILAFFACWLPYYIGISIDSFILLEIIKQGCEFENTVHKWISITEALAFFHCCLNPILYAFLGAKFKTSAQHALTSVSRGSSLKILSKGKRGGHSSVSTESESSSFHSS
Series [3] has as its target T1, C-X-C chemokine receptor type 4. Description: Antagonist activity at CXCR4 receptor in human SupT1 cells assessed as inhibition of SDF-1alpha-induced calcium release at 1 uM preincubated for 2 to 3 mins followed by SDF-1alpha addition by Fluo-4AM dye based fluorescence assay relative to control. In kind it is functional, cell-based. Put shortly: (§1)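 SupT1 cells loaded with Fluo-4AM (2 µM) plus probenecid (5 µM) for 30 min at 37°C in HBSS/20 mM HEPES, washed; 1×10⁶ cells/mL exposed to compound 2–3 min, then stimulated with 50 nM SDF-1α; fluorescence read at […]/510em.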

For series [4] the target is unchanged. Description: Antagonist activity at CXCR4 receptor in human SupT1 cells assessed as inhibition of SDF-1alpha-induced calcium release preincubated for 2 to 3 mins followed by SDF-1alpha addition by Fluo-4AM dye based fluorescence assay. In kind it is functional, cell-based. Put shortly: as §1
Series [5] can be described thus: Stability of compound in water assessed as compound remaining at 1mM at 37 degC after 48 hrs by HPLC analysis relative to control. The format is physicochemical. The note with it: read-out: Stability.
Series [6] concerns the target T1, C-X-C chemokine receptor type 4. Description: Inhibition of N-terminal flag-tagged CXCR4 (unknown origin) internalization expressed in CHO cells incubated for 45 mins and measured after 1 hr by FITC-labeled anti-flag antibody based fluorescence analysis.
The target is the same in series [7]. Description: Competitive binding affinity to CXCR4 receptor (unknown origin) expressed in CHO cells incubated for 40 mins by 12G5 antibody based fluorescence analysis. The format is cell-based.
For series [8], the system named is C-X-C chemokine receptor type 4 (Homo sapiens), P61073 [E288Q]. Description: Binding affinity to CXCR4 E288Q mutant (unknown origin) expresssed in CHO cells at 200 nM incubated for 30 mins by 12G5 antibody based fluorescence analysis. In kind it is cell-based. An outline of the steps: (§2)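 Wild-type or mutant CXCR4 cells (5×10⁵/well) incubated with single 200 nM concentration in FACS buffer (0.5% BSA, 0.05% azide in PBS) plus 12G5 anti-CD184 antibody, 30 min on ice; washed, FITC anti-mouse IgG 30 min on ice; fluorescence 485ex/528em; duplicates, ≥3 independent experiments, normalized as percent of control.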
C-X-C chemokine receptor type 4 (Homo sapiens), P61073 [E288Q], sequence (P61073 whole entry E288Q): as the sequence (P61073 whole entry) above, with E288Q counted along it

The subject of series [9] is C-X-C chemokine receptor type 4 (Homo sapiens), P61073 [D262N]. The experiment in a line: Binding affinity to CXCR4 D262N mutant (unknown origin) expresssed in CHO cells at 200 nM incubated for 30 mins by 12G5 antibody based fluorescence analysis. The format is cell-based. An outline of the steps:
as §2

Series [10] relates to C-X-C chemokine receptor type 4 (Homo sapiens), P61073 [W195A]. Description: Competitive binding affinity to CXCR4 W195A mutant (unknown origin) expresssed in CHO cells at 200 nM incubated for 30 mins by 12G5 antibody based fluorescence analysis. The format is cell-based. Put shortly:
as §2

For series [11], the system named is C-X-C chemokine receptor type 4 (Homo sapiens), P61073 [Y116A]. The experiment in a line: Competitive binding affinity at CXCR4 Y116A mutant (unknown origin) expressed in CHO cells at 200 nM incubated for 30 mins by 12G5 antibody based fluorescence analysis. The format is cell-based. Put shortly:
as §2

Series [12] concerns C-X-C chemokine receptor type 4 (Homo sapiens), P61073 [W94A]. The experiment in a line: Competitive binding affinity at CXCR4 W94A mutant (unknown origin) expressed in CHO cells at 200 nM incubated for 30 mins by 12G5 antibody based fluorescence analysis. The format is cell-based. Put shortly:
as §2

Series [13] relates to C-X-C chemokine receptor type 4 (Homo sapiens), P61073 [Y45A]. The experiment in a line: Competitive binding affinity to CXCR4 Y45A mutant (unknown origin) expressed in CHO cells at 200 nM incubated for 30 mins by 12G5 antibody based fluorescence analysis. The format is cell-based. An outline of the steps:
as §2

The subject of series [14] is C-X-C chemokine receptor type 4 (Homo sapiens), P61073 [D97A]. Description: Binding affinity to CXCR4 D97A mutant (unknown origin) expresssed in CHO cells at 200 nM incubated for 30 mins by 12G5 antibody based fluorescence analysis. In kind it is cell-based. Put shortly: as §2
For series [15], the system named is Human immunodeficiency virus 1. Description: Antiviral activity against Human immunodeficiency virus 1 NL4-3 infected in human PBMC cells assessed as inhibition of extracellular p24 level preincubated with cells for 2 hrs followed by viral infection for 2 hrs and measured after 5 days by ELISA.

C-X-C chemokine receptor type 4 (Homo sapiens), P61073 [W195A], sequence (P61073 whole entry W195A): as the sequence (P61073 whole entry) above, with W195A counted along it
C-X-C chemokine receptor type 4 (Homo sapiens), P61073 [D262N], sequence (P61073 whole entry D262N): as the sequence (P61073 whole entry) above, with D262N counted along it
C-X-C chemokine receptor type 4 (Homo sapiens), P61073 [W94A], sequence (P61073 whole entry W94A): as the sequence (P61073 whole entry) above, with W94A counted along it
C-X-C chemokine receptor type 4 (Homo sapiens), P61073 [Y116A], sequence (P61073 whole entry Y116A): as the sequence (P61073 whole entry) above, with Y116A counted along it
C-X-C chemokine receptor type 4 (Homo sapiens), P61073 [D97A], sequence (P61073 whole entry D97A): as the sequence (P61073 whole entry) above, with D97A counted along it
C-X-C chemokine receptor type 4 (Homo sapiens), P61073 [Y45A], sequence (P61073 whole entry Y45A): as the sequence (P61073 whole entry) above, with Y45A counted along it

As to `c1cc(CN2CCCNCCNCCCNCC2)ccc1CN1CCCNCCNCCCNCC1`, the outcome in series [1] was Active.

Turning to `CC(C)C[C@@H](N)C(=O)NCC(=O)N[C@H](C)C(=O)N[C@H](CO)C(=O)N[C@H](Cc1c[nH]c2ccccc12)C(=O)N[C@H](Cc1cnc[nH]1)C(=O)N[C@H](CCCNC(=N)N)C(=O)N1CCC[C@@H]1C(=O)N[C@H](CC(=O)O)C(=O)N[C@H](CCCCN)C(=O)N[C@H](CS)C(=O)N[C@H](CS)C(=O)N[C@H](CC(C)C)C(=O)NCC(=O)N[C@H](Cc1ccc(O)cc1)C(=O)N[C@H](CCC(N)=O)C(=O)N[C@H](CCCCN)C(=O)N[C@H](CCCNC(=N)N)C(=O)N1CCC[C@@H]1C(=O)N[C@H](CC(C)C)C(=O)N1CCC[C@@H]1C(=O)NCCCCCC(=O)N[C@@H](CCCCN)C(=O)N[C@H](CCCCN)C(=O)N[C@H](CCCNC(=N)N)C(=O)N[C@H](Cc1ccccc1)C(=O)N[C@H](Cc1ccccc1)C(=O)N[C@H](CC(=O)O)C(=O)NCC(=O)N[C@H](CC(C)C)C(=O)N[C@H](CC(C)C)C(N)=O`, in [2], the IC50 (as a rule, the concentration at which inhibition is half-maximal) came to 193 nM.

In the case of `CC[C@H](C)[C@H](NC(=O)[C@H](CC(=O)O)NC(=O)CNC(=O)[C@H](CCCCN)NC(=O)[C@H](CCCNC(=N)N)NC(=O)[C@H](CCCCN)NC(=O)CCCCCNC(=O)[C@@H](CCCNC(=N)N)NC(=O)[C@@H](CCCCN)NC(=O)[C@@H](CCCCN)NC(=O)[C@@H](CC(=O)O)NC(=O)[C@H]1CCCN1C(=O)[C@@H](CCCNC(=N)N)NC(=O)[C@@H](Cc1cnc[nH]1)NC(=O)[C@@H](Cc1c[nH]c2ccccc12)NC(=O)[C@@H](CO)NC(=O)[C@@H](C)NC(=O)CNC(=O)[C@H](N)CC(C)C)C(=O)N[C@@H](CCCNC(=N)N)C(=O)N[C@@H](CCC(N)=O)C(=O)N[C@@H](C)C(=O)N[C@@H](Cc1cnc[nH]1)C(=O)N[C@@H](CS)C(N)=O`, the inhibition (in general, the change of the read-out against control, counted positive when it falls) in [3] is 100%; in [4] it was “Dose-dependent effect”. Further, in series [1], the inhibition result was “Active”. For the same compound, in series [5], the remaining at 48 h, 1000 µM was 95%. Moreover, in series [6], the result was inactive.

For `CC[C@H](C)[C@H](NC(=O)[C@H](CC(=O)O)NC(=O)CNC(=O)[C@H](CCCCN)NC(=O)[C@H](CCCNC(=N)N)NC(=O)[C@H](CCCCN)NC(=O)CCCCCN)C(=O)N[C@@H](CCCNC(=N)N)C(=O)N[C@@H](CCC(N)=O)C(=O)N[C@@H](C)C(=O)N[C@@H](Cc1cnc[nH]1)C(=O)N[C@@H](CS)C(N)=O` (HELM PEPTIDE1{[NCCCCCC(=O)[*:2]].K.R.K.G.D.I.R.Q.A.H.C.[am]}$$$$V2.0), the IC50 in series [2] and in series [7] was more than 50000 nM each time.

Take `CC(C)C[C@@H](N)C(=O)NCC(=O)N[C@H](C)C(=O)N[C@H](CO)C(=O)N[C@H](Cc1c[nH]c2ccccc12)C(=O)N[C@H](Cc1cnc[nH]1)C(=O)N[C@H](CCCNC(=N)N)C(=O)N1CCC[C@@H]1C(=O)N[C@H](CC(=O)O)C(=O)N[C@H](CCCCN)C(N)=O` (HELM PEPTIDE1{[dL].G.[dA].[dS].[dW].[dH].[dR].[dP].[dD].[dK].[am]}$$$$V2.0): the result in series [8], in series [9], in series [10] and in series [14] was inactive. The result in [11], in series [12] and in series [13] was Active. For the same compound, the inhibition entry in series [1] and in series [15] was “inactive” in each case.

For the compound `CC(C)C[C@@H](N)C(=O)NCC(=O)N[C@H](C)C(=O)N[C@H](CO)C(=O)N[C@H](Cc1c[nH]c2ccccc12)C(=O)N[C@H](Cc1cnc[nH]1)C(=O)N[C@H](CCCNC(=N)N)C(=O)N1CCC[C@@H]1C(=O)N[C@H](CC(=O)O)C(=O)N[C@H](CCCCN)C(=O)N[C@H](CS)C(=O)N[C@H](CS)C(=O)N[C@H](CC(C)C)C(=O)NCC(=O)N[C@H](Cc1ccc(O)cc1)C(=O)N[C@H](CCC(N)=O)C(=O)N[C@H](CCCCN)C(=O)N[C@H](CCCNC(=N)N)C(=O)N1CCC[C@@H]1C(=O)N[C@H](CC(C)C)C(=O)N1CCC[C@@H]1C(=O)NCCCCCC(=O)N[C@@H](CCCCN)C(=O)NCC(=O)N[C@@H](CC(C)C)C(=O)N[C@@H](CC(C)C)C(=O)NCC(=O)N[C@@H](CC(C)C)C(=O)N[C@@H](CO)C(=O)N[C@@H](CCCCN)C(N)=O`, the IC50 in series [2] was found to be 147 nM.
